According to ChEMBL document CHEMBL1157789, “Design, synthesis and SAR of phenylamino-substituted 5,11-dihydro-dibenzo[a,d]cyclohepten-10-ones and 11H-dibenzo[b,f]oxepin-10-ones as p38 MAP kinase inhibitors” (Bioorg Med Chem Lett, 2010):
Calls of active or inactive are those of the source. The rule behind the calls is not given here.

Columns and labels:
[1] = Inhibition of p38 assessed as rate of ATF-2 phosphorylation at 10 uM by immunosorbent non-radioactive enzyme assay
In short: (§1)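 p38α MAP kinase ELISA-type (immunosorbent, non-radioactive) assay. Enzyme was incubated with ATP at 100 µM, ATF-2 as substrate, and test compound at 10^-5 to 10^-8 M. Activity was read as the rate of ATF-2 phosphorylation. SB203580 served as the reference inhibitor.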

[2] = target: RAC-alpha serine/threonine-protein kinase (Homo sapiens) (UniProt P31749); assay: Inhibition of AKT1 at 10 uM
Sequence of RAC-alpha serine/threonine-protein kinase (Homo sapiens) (P31749 whole entry): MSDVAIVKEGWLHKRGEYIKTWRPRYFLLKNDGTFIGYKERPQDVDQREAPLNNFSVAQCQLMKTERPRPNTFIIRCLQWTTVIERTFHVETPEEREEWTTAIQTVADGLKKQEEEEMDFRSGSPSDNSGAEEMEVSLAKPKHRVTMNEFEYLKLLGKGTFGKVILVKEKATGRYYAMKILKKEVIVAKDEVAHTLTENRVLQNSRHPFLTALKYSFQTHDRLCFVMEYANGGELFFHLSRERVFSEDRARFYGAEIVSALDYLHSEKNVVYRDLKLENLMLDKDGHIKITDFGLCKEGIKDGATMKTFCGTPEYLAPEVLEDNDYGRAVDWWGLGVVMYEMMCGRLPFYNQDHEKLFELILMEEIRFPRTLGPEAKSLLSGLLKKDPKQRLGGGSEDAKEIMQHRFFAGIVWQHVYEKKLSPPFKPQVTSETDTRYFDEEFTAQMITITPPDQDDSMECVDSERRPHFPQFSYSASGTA

[3] = target: T1, NUAK family SNF1-like kinase 1 (Homo sapiens) (UniProt O60285); assay: Inhibition of ARK5 at 10 uM
T1 sequence (whole entry): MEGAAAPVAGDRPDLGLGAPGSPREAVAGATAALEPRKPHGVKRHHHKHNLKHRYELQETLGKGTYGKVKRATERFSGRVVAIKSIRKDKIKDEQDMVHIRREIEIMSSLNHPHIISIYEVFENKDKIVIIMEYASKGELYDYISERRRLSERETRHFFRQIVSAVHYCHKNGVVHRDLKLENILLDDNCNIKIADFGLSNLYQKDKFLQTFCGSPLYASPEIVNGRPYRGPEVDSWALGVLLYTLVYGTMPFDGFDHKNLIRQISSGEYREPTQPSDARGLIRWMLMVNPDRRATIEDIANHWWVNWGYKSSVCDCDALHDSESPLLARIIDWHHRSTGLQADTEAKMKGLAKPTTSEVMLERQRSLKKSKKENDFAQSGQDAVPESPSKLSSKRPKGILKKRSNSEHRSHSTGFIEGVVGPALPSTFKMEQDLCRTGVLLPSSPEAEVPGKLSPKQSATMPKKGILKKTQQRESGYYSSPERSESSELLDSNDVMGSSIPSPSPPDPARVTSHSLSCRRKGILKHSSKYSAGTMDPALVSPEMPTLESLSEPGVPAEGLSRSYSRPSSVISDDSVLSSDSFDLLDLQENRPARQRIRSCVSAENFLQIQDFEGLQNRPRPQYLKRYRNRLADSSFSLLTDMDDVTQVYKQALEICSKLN

[4] = target: Aurora kinase B (Homo sapiens) (UniProt Q96GD4); assay: Inhibition of Aurora B at 10 uM
[5] = target: Tyrosine-protein kinase receptor UFO (Homo sapiens) (UniProt P30530); assay: Inhibition of AXL at 10 uM
Sequence of Tyrosine-protein kinase receptor UFO (Homo sapiens) (P30530 whole entry): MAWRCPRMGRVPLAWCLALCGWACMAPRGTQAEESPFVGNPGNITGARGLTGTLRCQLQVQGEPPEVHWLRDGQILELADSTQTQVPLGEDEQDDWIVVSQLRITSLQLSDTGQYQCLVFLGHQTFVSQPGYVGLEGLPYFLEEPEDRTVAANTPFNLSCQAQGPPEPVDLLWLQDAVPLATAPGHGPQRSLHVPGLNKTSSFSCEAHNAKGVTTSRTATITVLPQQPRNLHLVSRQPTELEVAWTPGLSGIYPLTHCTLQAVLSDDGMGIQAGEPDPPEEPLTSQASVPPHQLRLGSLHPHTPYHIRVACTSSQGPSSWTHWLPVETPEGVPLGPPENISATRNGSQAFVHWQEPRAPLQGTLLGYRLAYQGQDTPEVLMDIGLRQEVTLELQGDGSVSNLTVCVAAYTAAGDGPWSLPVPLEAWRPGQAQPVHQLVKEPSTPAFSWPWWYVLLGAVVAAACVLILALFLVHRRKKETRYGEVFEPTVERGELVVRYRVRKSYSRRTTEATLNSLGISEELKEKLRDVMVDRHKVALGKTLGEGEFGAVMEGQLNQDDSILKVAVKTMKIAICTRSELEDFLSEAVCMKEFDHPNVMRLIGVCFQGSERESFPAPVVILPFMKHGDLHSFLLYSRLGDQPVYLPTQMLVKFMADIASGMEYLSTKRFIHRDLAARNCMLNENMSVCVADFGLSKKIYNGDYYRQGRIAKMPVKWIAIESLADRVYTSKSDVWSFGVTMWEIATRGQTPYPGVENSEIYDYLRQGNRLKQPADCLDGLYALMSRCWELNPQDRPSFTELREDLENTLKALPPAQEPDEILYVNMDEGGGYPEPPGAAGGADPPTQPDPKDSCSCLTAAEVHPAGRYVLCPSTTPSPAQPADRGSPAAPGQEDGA

[6] = system: Serine/threonine-protein kinase B-raf (Homo sapiens), P15056 [V600E]; assay: Inhibition of B-Raf V600E mutant at 10 uM
[7] = target: Casein kinase II subunit alpha (Homo sapiens) (UniProt P68400); assay: Inhibition of CK2alpha1 at 10 uM
Sequence of Casein kinase II subunit alpha (Homo sapiens) (P68400 whole entry, looked up): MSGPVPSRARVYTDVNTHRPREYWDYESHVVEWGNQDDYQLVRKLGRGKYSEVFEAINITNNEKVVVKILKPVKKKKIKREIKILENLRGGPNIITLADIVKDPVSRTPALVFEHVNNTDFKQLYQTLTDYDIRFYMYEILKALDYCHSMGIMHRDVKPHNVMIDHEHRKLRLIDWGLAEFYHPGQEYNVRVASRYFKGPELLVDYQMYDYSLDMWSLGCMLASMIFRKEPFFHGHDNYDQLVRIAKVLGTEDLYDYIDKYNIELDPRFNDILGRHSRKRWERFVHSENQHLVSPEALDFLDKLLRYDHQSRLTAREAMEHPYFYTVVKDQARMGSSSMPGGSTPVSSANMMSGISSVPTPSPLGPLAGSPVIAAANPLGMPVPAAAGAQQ

[8] = target: Focal adhesion kinase 1 (Homo sapiens) (UniProt Q05397); assay: Inhibition of FAK at 10 uM
[9] = target: Insulin-like growth factor 1 receptor (Homo sapiens) (UniProt P08069); assay: Inhibition of IGF1R at 10 uM
Sequence of Insulin-like growth factor 1 receptor (Homo sapiens) (P08069 31-736 limits assumed): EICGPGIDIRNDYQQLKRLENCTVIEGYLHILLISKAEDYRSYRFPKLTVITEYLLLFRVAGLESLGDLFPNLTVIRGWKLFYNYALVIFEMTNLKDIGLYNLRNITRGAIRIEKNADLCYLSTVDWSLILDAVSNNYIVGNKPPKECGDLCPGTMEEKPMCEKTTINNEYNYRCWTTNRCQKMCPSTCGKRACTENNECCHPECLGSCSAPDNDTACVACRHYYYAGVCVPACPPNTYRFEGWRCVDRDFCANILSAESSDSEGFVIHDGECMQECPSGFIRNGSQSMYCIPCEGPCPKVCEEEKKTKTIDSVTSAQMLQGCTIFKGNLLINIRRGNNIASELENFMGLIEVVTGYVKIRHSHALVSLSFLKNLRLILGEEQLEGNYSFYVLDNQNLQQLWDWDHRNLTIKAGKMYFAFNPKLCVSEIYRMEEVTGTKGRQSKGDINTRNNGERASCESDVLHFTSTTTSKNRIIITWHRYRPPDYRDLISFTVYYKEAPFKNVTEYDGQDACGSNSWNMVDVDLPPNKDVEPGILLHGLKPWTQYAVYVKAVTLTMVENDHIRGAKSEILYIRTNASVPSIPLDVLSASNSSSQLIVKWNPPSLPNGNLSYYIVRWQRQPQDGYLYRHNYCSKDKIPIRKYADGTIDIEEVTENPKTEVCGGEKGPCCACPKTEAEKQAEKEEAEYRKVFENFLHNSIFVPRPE
Sequence of Insulin-like growth factor 1 receptor (Homo sapiens) (P08069 741-1367 limits assumed): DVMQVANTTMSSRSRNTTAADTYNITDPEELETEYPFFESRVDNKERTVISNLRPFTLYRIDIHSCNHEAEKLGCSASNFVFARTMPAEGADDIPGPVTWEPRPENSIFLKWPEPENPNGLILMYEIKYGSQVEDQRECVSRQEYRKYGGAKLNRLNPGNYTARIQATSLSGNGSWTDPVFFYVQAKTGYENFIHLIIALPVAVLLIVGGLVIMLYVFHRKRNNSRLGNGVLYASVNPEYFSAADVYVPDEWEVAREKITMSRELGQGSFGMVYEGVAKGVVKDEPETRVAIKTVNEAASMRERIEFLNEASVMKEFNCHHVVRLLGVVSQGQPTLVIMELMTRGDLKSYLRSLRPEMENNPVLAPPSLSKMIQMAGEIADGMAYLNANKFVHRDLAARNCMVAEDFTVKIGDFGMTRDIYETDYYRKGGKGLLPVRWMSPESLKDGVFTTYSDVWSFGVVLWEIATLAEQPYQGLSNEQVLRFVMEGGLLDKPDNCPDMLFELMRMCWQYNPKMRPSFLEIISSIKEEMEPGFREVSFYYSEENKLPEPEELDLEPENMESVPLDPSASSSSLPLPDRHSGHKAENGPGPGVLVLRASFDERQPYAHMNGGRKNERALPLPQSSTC

[10] = target: Insulin receptor (Homo sapiens) (UniProt P06213); assay: Inhibition of INSR at 10 uM
Sequence of Insulin receptor (Homo sapiens) (P06213 28-758 limits assumed): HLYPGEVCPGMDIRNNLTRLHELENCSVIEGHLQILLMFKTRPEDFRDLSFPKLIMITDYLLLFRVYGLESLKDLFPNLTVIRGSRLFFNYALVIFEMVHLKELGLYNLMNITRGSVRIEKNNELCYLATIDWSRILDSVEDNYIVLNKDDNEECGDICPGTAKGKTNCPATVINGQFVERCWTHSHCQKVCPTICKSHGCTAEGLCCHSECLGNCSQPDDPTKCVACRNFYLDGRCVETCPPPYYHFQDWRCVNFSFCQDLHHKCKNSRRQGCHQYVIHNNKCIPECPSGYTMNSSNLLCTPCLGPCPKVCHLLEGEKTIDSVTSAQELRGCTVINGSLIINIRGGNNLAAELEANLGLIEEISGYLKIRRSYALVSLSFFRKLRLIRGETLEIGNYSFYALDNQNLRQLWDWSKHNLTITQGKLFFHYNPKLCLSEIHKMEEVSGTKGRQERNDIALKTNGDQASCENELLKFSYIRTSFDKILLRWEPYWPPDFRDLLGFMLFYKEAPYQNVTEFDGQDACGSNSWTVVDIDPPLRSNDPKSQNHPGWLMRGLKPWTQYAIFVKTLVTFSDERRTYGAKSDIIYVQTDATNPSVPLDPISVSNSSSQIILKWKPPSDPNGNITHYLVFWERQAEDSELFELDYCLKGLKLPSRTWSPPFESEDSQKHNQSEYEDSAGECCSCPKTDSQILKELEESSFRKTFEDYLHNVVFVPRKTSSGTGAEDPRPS
Sequence of Insulin receptor (Homo sapiens) (P06213 763-1382 limits assumed): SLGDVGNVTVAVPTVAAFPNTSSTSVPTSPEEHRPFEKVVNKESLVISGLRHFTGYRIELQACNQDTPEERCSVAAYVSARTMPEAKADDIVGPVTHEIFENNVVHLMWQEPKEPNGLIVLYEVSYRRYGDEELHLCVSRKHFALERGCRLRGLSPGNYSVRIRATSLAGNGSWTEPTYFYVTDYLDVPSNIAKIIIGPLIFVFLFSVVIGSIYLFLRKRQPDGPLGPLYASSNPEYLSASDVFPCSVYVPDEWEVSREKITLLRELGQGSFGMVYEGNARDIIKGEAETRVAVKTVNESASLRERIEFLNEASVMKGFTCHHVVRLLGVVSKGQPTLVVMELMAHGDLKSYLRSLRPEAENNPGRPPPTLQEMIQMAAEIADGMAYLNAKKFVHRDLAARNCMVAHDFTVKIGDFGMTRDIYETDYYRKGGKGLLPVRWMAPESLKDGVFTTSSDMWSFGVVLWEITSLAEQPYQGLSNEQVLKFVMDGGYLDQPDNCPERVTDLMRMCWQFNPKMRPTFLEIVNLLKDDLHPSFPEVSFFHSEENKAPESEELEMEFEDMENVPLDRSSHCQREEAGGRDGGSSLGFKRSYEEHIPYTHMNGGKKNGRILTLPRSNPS

[11] = target: Hepatocyte growth factor receptor (Homo sapiens) (UniProt P08581); assay: Inhibition of MET at 10 uM
[12] = target: Serine/threonine-protein kinase PLK1 (Homo sapiens) (UniProt P53350); assay: Inhibition of PLK1 at 10 uM
[13] = target: Serine/threonine-protein kinase N1 (Homo sapiens) (UniProt Q16512); assay: Inhibition of PRK1 at 10 uM
[14] = target: T2, Serine/threonine-protein kinase PLK4 (Homo sapiens) (UniProt O00444); assay: Inhibition of SAK at 10 uM
T2 sequence (whole entry): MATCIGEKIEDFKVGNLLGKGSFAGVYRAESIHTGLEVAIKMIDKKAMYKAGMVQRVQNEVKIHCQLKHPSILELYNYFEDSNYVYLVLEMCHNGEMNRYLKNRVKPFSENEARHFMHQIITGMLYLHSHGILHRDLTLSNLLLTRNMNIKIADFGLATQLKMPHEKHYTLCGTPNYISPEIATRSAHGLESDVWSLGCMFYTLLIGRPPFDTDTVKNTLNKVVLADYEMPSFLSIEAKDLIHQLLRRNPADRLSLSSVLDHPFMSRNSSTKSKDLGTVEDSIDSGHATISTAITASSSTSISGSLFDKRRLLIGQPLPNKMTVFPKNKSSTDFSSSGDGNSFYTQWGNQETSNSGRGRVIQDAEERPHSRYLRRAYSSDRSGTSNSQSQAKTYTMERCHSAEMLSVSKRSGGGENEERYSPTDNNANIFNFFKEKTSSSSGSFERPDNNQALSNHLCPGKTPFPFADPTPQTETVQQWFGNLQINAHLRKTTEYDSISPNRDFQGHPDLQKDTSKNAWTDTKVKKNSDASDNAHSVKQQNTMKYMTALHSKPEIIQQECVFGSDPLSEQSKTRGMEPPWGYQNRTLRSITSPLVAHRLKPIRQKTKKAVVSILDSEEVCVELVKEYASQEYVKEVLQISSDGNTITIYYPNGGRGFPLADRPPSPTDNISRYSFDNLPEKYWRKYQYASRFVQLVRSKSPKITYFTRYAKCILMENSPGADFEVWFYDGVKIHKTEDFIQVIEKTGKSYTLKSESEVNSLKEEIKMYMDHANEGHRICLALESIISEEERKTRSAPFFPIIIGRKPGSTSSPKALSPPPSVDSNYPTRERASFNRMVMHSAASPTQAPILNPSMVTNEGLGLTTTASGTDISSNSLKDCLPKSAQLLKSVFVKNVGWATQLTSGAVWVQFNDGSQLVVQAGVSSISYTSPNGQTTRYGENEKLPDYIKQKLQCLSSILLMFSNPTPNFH

[15] = target: Proto-oncogene tyrosine-protein kinase Src (Homo sapiens) (UniProt P12931); assay: Inhibition of SRC at 10 uM
Sequence of Proto-oncogene tyrosine-protein kinase Src (Homo sapiens) (P12931 2-536 limits assumed): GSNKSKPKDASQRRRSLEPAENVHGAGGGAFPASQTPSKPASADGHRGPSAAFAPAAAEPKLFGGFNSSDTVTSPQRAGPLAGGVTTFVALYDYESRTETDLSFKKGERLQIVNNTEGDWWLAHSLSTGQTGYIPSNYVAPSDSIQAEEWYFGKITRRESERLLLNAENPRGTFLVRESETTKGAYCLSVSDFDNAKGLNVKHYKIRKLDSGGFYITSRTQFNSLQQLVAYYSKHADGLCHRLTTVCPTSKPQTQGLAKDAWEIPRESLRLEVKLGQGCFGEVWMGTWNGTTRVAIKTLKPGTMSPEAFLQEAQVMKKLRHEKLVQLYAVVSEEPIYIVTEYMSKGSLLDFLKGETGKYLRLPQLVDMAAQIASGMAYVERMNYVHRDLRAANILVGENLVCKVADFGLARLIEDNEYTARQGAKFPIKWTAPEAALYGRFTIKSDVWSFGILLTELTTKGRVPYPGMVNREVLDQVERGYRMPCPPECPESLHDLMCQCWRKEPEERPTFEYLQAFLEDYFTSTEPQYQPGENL

[16] = target: BDNF/NT-3 growth factors receptor (Homo sapiens) (UniProt Q16620); assay: Inhibition of TRKB at 10 uM
[17] = target: Vascular endothelial growth factor receptor 2 (Homo sapiens) (UniProt P35968); assay: Inhibition of VGFR2 at 10 uM
[18] = Inhibition of p38 assessed as rate of ATF-2 phosphorylation by immunosorbent non-radioactive enzyme assay; in short: as §1

Structure (SMILES)	inhibition [1]	inhibition [2]	inhibition [3]	inhibition [4]	inhibition [5]	inhibition [6]	inhibition [7]	inhibition [8]	inhibition [9]	inhibition [10]	inhibition [11]	inhibition [12]	inhibition [13]	inhibition [14]	inhibition [15]	inhibition [16]	inhibition [17]	IC50 [18]
Nc1ccc(Nc2ccc3c(c2)Cc2ccccc2CC3=O)cc1	15%	inactive	inactive	inactive	inactive	inactive	inactive	inactive	inactive	inactive	inactive	inactive	inactive	inactive	inactive	inactive	inactive	
O=C1Cc2ccccc2Cc2cc(NCc3ccccc3)ccc21	9%	inactive	inactive	inactive	inactive	inactive	inactive	inactive	inactive	inactive	inactive	inactive	inactive	inactive	inactive	inactive	inactive	
O=C1Cc2ccccc2Cc2c(Nc3ccccc3)cccc21	47%																	
O=C1Cc2ccccc2Cc2cc(-c3ccccc3)ccc21	43%	inactive	inactive	inactive	inactive	inactive	inactive	inactive	inactive	inactive	inactive	inactive	inactive	inactive	inactive	inactive	inactive	
O=C1Cc2ccccc2Cc2c(Nc3ccc(F)cc3F)cccc21	6%																	
O=C1Cc2ccccc2Cc2cc(Nc3ccc(F)cc3F)ccc21		inactive	inactive	inactive	inactive	inactive	inactive	inactive	inactive	inactive	inactive	inactive	inactive	inactive	inactive	inactive	inactive	1510 nM
O=C1Cc2ccccc2Cc2ccc(Nc3ccc(F)cc3F)cc21	44%																	
O=C1Cc2cc(Nc3ccccc3)ccc2Cc2ccccc21	47%	inactive	inactive	inactive	inactive	inactive	inactive	inactive	inactive	inactive	inactive	inactive	inactive	inactive	inactive	inactive	inactive	

Next, values leading:

inhibition [1]	inhibition [2]	inhibition [3]	inhibition [4]	inhibition [5]	inhibition [6]	inhibition [7]	inhibition [8]	inhibition [9]	inhibition [10]	inhibition [11]	inhibition [12]	inhibition [13]	inhibition [14]	inhibition [15]	inhibition [16]	inhibition [17]	IC50 [18]	Structure (SMILES)
36%																		Nc1ccccc1Nc1ccc2c(c1)C(=O)Cc1ccccc1O2
46%																		Nc1cc(F)ccc1Nc1ccc2c(c1)C(=O)Cc1ccccc1O2
12%																		O=C1Cc2ccccc2Oc2c(Nc3ccc(F)cc3F)cccc21
25%																		O=C1Cc2ccccc2Oc2ccc(Nc3ccccc3)cc21
	inactive	inactive	inactive	inactive	inactive	inactive	inactive	inactive	inactive	inactive	inactive	inactive	inactive	inactive	inactive	inactive	1720 nM	Nc1cc(F)ccc1Nc1ccc2c(c1)Cc1ccccc1CC2=O
37%																		Nc1ccccc1Nc1cccc2c1Oc1ccccc1CC2=O
32%																		O=C1Cc2ccccc2Oc2c(Nc3ccccc3)cccc21
	inactive	inactive	inactive	inactive	inactive	inactive	inactive	inactive	inactive	inactive	inactive	inactive	inactive	inactive	inactive	inactive	980 nM	Nc1cc(F)ccc1Nc1ccc2c(c1)CC(=O)c1ccccc1C2
